Tests used:
Rattus norvegicus [1] = experiment: Antihypertensive activity in spontaneously hypertensive rats (SHR) measured by percentage fall in cardiac rhythm (CR) at 25 mg/kg administered intraperitoneally at 3 h; format: functional, Heart; details: route intraperitoneal
How it was run: (§1)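 Unanesthetized Okamoto-strain SHR, male and female, 8 weeks old, 300–350 g, systolic pressure ≥190 mmHg, heart rate 400–650 beats/min; five animals per dose. Given ip at 2.5 mL/kg, dissolved or suspended in normal saline or saline with 0.2% (carboxymethyl)cellulose and 1.0% Tween 80. Tail AP and CR recorded by mechanical transduction at set times; reported as percentage fall from control.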

Rattus norvegicus [2] = experiment: Antihypertensive activity in spontaneously hypertensive rats (SHR) measured by percentage fall in arterial pressure (AP) at 25 mg/kg administered intraperitoneally at 5 h; format: functional, Artery; details: route intraperitoneal; how it was run: as §1
Rattus norvegicus [3] = experiment: Antihypertensive activity in spontaneously hypertensive rats (SHR) measured by percentage fall in arterial pressure (AP) at 25 mg/kg administered intraperitoneally at 3 h; format: functional, Artery; details: route intraperitoneal; how it was run: as §1
Rattus norvegicus [4] = experiment: Antihypertensive activity in spontaneously hypertensive rats (SHR) measured by percentage fall in cardiac rhythm (CR) at 25 mg/kg administered intraperitoneally at 24 h; format: functional, Heart; details: route intraperitoneal; how it was run: as §1
Rattus norvegicus [5] = experiment: Antihypertensive activity in spontaneously hypertensive rats (SHR) measured by percentage fall in arterial pressure (AP) at 25 mg/kg administered intraperitoneally at 24 h; format: functional, Artery; details: route intraperitoneal; how it was run: as §1
Rattus norvegicus [6] = experiment: Antihypertensive activity in spontaneously hypertensive rats (SHR) measured by percentage fall in cardiac rhythm (CR) at 25 mg/kg administered intraperitoneally at 5 h; format: functional, Heart; details: route intraperitoneal
How it was run: (§2)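 Conscious SHR (Okamoto strain), 8 weeks old, male and female, 300–350 g, systolic BP ≥190 mmHg, CR 400–650 beats/min. Given ip or po at 2.5 mL/kg in normal saline or saline with 0.2% (carboxymethyl)cellulose and 1.0% Tween 80. Tail AP and CR recorded by mechanical transduction at 1, 3, 5 and 24 h, five animals per dose. Effect expressed as % fall versus control.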

Rattus norvegicus [7] = experiment: Antihypertensive activity in spontaneously hypertensive rats (SHR) measured by percentage fall in arterial pressure (AP) at 25 mg/kg administered intraperitoneally at 1 h; format: functional, Artery; details: route intraperitoneal; how it was run: as §1
Rattus norvegicus [8] = experiment: Antihypertensive activity in spontaneously hypertensive rats (SHR) measured by percentage fall in cardiac rhythm (CR) at 25 mg/kg administered intraperitoneally at 1 h; format: functional, Heart; details: route intraperitoneal; how it was run: as §1
Homo sapiens [9] = species on record: Homo sapiens; experiment: In vitro inhibition of platelet aggregation induced by […] (PRP incubated for 5 minutes at 37 degree C) at 10e-5 M; No significance; format: functional
Homo sapiens [10] = species on record: Homo sapiens; experiment: In vitro inhibition of platelet aggregation induced by AA (PRP incubated for 60 minutes at 37 degree C) at 10e-5 M; No significance; format: functional
How it was run: (§3)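 Human venous blood anticoagulated with 3.8% sodium citrate (1:9). PRP from centrifugation at 800 rpm for 10 min at room temperature. Count adjusted with PPP to […]. Compound in saline with 10% ethylene glycol is added to PRP and incubated at 37 °C before the agonist. Agonists: ADP 2×10^-5 M, AA 0.6 mM, PGH2 2.8 μM, adrenaline 0.6 μM. Born absorbance aggregometry; n = 5.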

Homo sapiens [11] = species on record: Homo sapiens; experiment: In vitro inhibition of platelet aggregation induced by ADP-II (PRP incubated for 60 minutes at 37 degree C) at 10e-5 M; format: functional; details: 1 h; how it was run: as §3
Homo sapiens [12] = species on record: Homo sapiens; experiment: In vitro inhibition of platelet aggregation induced by ADP-II (PRP incubated for 5 minutes at 37 degree C) at 10e-5 M; No significance; format: functional; how it was run: as §3
Homo sapiens [13] = species on record: Homo sapiens; experiment: In vitro inhibition of platelet aggregation induced by ADP-II (PRP incubated for 5 minutes at 37 degree C) at 10e-5 M; format: functional; how it was run: as §3
Rattus norvegicus [14] = experiment: Antihypertensive activity in spontaneously hypertensive rats (SHR) measured by percentage fall in cardiac rhythm (CR) at 25 mg/kg administered intraperitoneally at 5 h;No significance; format: functional, organism-based; set-up: dose 25 mg/kg; details: Heart; how it was run: as §2
Rattus norvegicus [15] = experiment: Antihypertensive activity in spontaneously hypertensive rats (SHR) measured by percentage fall in arterial pressure (AP) at 25 mg/kg administered intraperitoneally at 24 h;No significance; format: functional, organism-based; set-up: dose 25 mg/kg; details: Artery; how it was run: as §1
Rattus norvegicus [16] = experiment: Antihypertensive activity in spontaneously hypertensive rats (SHR) measured by percentage fall in cardiac rhythm (CR) at 25 mg/kg administered intraperitoneally at 24 h;No significance; format: functional, organism-based; set-up: dose 25 mg/kg; details: Heart; how it was run: as §1
Rattus norvegicus [17] = experiment: Antihypertensive activity in spontaneously hypertensive rats (SHR) measured by percentage fall in cardiac rhythm (CR) at 25 mg/kg administered intraperitoneally at 3 h;No significance; format: functional, organism-based; set-up: dose 25 mg/kg; details: Heart; how it was run: as §2
Rattus norvegicus [18] = experiment: Antihypertensive activity in spontaneously hypertensive rats (SHR) measured by percentage fall in cardiac rhythm (CR) at 25 mg/kg administered intraperitoneally at 1 h;No significance; format: functional, organism-based; set-up: dose 25 mg/kg; details: Heart; how it was run: as §1
Rattus norvegicus [19] = experiment: Antihypertensive activity in spontaneously hypertensive rats (SHR) measured by percentage fall in arterial pressure (AP) at 25 mg/kg administered intraperitoneally at 5 h;No significance; format: functional, organism-based; set-up: dose 25 mg/kg; details: Artery; how it was run: as §1

Row | SMILES | Decrease in CR (Rattus norvegicus [1]) [%] | Decrease in AP (Rattus norvegicus [2]) [%] | Decrease in AP (Rattus norvegicus [3]) [%] | Decrease in CR (Rattus norvegicus [4]) [%] | Decrease in CR (Rattus norvegicus [6]) [%] | Decrease in AP (Rattus norvegicus [7]) [%] | inhibition at 10 µM (Homo sapiens [11]) [%] | also measured
1 | COc1ccc2[nH]c3c(N/N=C\c4ccccc4)nncc3c2c1 | -20 | 8 | 6 | -13 | – | – | – | –
2 | COc1ccc2[nH]c3c(NN=C(C)C)nncc3c2c1 | -11 | 14 | 13 | -10 | -8 | – | – | Decrease in AP (Rattus norvegicus [5]): 7%
3 | Cl.NNc1[nH]ncc2c3cc(OCc4ccccc4)ccc3nc1-2 | -13 | 28 | 33 | -16 | -15 | 18 | – | Decrease in AP (Rattus norvegicus [5]): 9%; Decrease in CR (Rattus norvegicus [8]): -7%
4 | COc1ccc2c(c1)cc1c(S)nncn12 | – | – | – | – | – | – | 100 | inhibition (Homo sapiens [9]): No significant values; inhibition (Homo sapiens [10]): No significant values; inhibition (Homo sapiens [12]): No significant values
5 | NNc1[nH]ncc2c3cc(OCc4ccccc4)ccc3nc1-2.O=S(=O)(O)O | 7 | 26 | 32 | – | 8 | 21 | – | Decrease in CR (Rattus norvegicus [8]): 9%
6 | COc1ccc2c(c1)cc1c(NN)nncn12 | – | – | – | – | – | – | 100 | inhibition at 10 µM (Homo sapiens [13]): 100%
7 | COc1ccc2c(c1)cc1c(O)nncn12 | – | – | – | – | – | – | 100 | inhibition (Homo sapiens [9]): No significant values; inhibition (Homo sapiens [10]): No significant values; inhibition (Homo sapiens [12]): No significant values
8 | CCOc1ccc2[nH]c3c(S)nncc3c2c1 | – | – | 5 | – | – | 10 | – | Decrease in CR (Rattus norvegicus [14]): No significant values; Decrease in AP (Rattus norvegicus [15]): No significant values; Decrease in CR (Rattus norvegicus [16]): No significant values; Decrease in CR (Rattus norvegicus [17]): No significant values; Decrease in CR (Rattus norvegicus [18]): No significant values; Decrease in AP (Rattus norvegicus [19]): No significant values

Source: ChEMBL document CHEMBL1123757, “Selective thromboxane synthetase inhibitors and antihypertensive agents. New derivatives of 4-hydrazino-5H-pyridazino[4,5-b]indole, 4-hydrazinopyridazino[4,5-a]indole, and related compounds” (J Med Chem, 1987)
